Results taken from ChEMBL document CHEMBL1944519 (Bioorg Med Chem, 2012).

What follows are compounds tested against T1, Steryl-sulfatase (Homo sapiens) (UniProt P08842) (assay: Ratio of 17beta-3'-trifluoromethylbenzylest radiol IC50 to compound IC50 for steroid sulfatase).
T1 sequence (whole entry): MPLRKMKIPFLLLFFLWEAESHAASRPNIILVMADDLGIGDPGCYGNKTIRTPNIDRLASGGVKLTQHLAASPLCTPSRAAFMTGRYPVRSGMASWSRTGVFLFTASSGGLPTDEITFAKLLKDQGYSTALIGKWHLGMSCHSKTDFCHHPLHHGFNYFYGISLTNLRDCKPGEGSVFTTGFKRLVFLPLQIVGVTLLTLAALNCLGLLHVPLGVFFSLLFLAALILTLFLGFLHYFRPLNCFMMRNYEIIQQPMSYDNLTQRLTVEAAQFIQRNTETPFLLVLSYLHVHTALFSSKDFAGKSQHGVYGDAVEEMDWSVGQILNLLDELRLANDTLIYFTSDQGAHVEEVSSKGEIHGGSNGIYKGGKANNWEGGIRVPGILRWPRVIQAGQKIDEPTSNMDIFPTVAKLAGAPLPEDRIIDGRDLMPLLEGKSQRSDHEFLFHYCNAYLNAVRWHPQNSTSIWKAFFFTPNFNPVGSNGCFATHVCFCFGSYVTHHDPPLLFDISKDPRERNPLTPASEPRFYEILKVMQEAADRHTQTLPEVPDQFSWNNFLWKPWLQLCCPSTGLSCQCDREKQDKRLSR
For `C[C@]12CC[C@@H]3c4ccc(O)cc4CC[C@H]3[C@@H]1CC[C@@H]2NS(=O)(=O)c1cccc(C(F)(F)F)c1`, the Ratio IC50 was 6.

What follows are compounds tested against T2, Steryl-sulfatase (Homo sapiens, UniProt P08842) (assay: Mixed type inhibition of steroid sulfatase using 4-methylumbelliferyl sulfate as substrate by Lineweaver-Burk plot analysis).
T2 sequence (P08842 whole entry): T1 sequence (whole entry)
Method in brief: (§1)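 Kinetics used purified human placental STS at 10 nM final, 25 °C. Inhibitor was fixed at 75, 50 or 25 nM final (plus an inhibitor-free control) against 4-MUS from 83.3 to 500 μM final, in 0.1 M Tris-HCl pH 7.0. Initial rates (RFU/s) were measured by fluorescence in triplicate and plotted as Lineweaver–Burk. Slopes and intercepts were replotted with mixed-type equations to give Ki and αKi.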
`C[C@]12CC[C@@H]3c4ccc(O)cc4CC[C@H]3[C@@H]1CC[C@@H]2NS(=O)(=O)c1cccc(Br)c1` was tested, and the Ki was 23 nM.

What follows are compounds tested against T2, Steryl-sulfatase (assay: Inhibition of steroid sulfatase using 4-methylumbelliferyl sulfate as substrate after 10 mins by spectrofluorimeter plate reader).
Method in brief: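 Human placental STS, purified, used at 10 nM final with 200 μM 4-MUS (Km level). Assay buffer 0.1 M Tris-HCl pH 7.0, 0.01% Triton X-100, 5% DMSO, 25 °C. Inhibitor dilutions in DMSO/Tris (1:1), enzyme added last. 4-MU release read by fluorescence (ex 360, em 460) over 10 min, in triplicate. IC50 from percent activity vs log[I], fitted with a slope-factor equation plus background term.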
`C[C@]12CC[C@@H]3c4ccc(O)cc4CC[C@H]3[C@@H]1CC[C@@H]2NS(=O)(=O)c1cccc(OC(F)(F)F)c1` was tested, and the IC50 was 74 nM. In the case of `Cc1cccc(S(=O)(=O)N[C@H]2CC[C@H]3[C@@H]4CCc5cc(O)ccc5[C@H]4CC[C@]23C)c1`, the IC50 is reported as 65 nM. For `Cc1ccc(CS(=O)(=O)N[C@H]2CC[C@H]3[C@@H]4CCc5cc(O)ccc5[C@H]4CC[C@]23C)cc1`, the IC50 was 261 nM. `Cc1ccc(S(=O)(=O)O[C@H]2CC[C@H]3[C@@H]4CCc5cc(O)ccc5[C@H]4CC[C@]23C)cc1` was tested, and the IC50 was 293 nM. `Cc1ccc(S(=O)(=O)N[C@H]2CC[C@H]3[C@@H]4CCc5cc(O)ccc5[C@H]4CC[C@]23C)cc1` showed an IC50 of 207 nM. In the case of `C[C@]12CC[C@@H]3c4ccc(O)cc4CC[C@H]3[C@@H]1CC[C@@]2(O)Cc1ccc2ccccc2c1`, the IC50 is reported as 120 nM. Compound `COc1cccc(S(=O)(=O)N[C@H]2CC[C@H]3[C@@H]4CCc5cc(O)ccc5[C@H]4CC[C@]23C)c1` has an IC50 of 193 nM. `C[C@]12CC[C@@H]3c4ccc(O)cc4CC[C@H]3[C@@H]1CC[C@@H]2NS(=O)(=O)c1cccc(C#N)c1` showed an IC50 of 137 nM. Work on `C[C@]12CC[C@@H]3c4ccc(O)cc4CC[C@H]3[C@@H]1CC[C@@H]2NS(=O)(=O)c1cccc(C(F)(F)F)c1` yielded an IC50 of 23 nM. Compound `CC(C)(C)c1ccc(S(=O)(=O)N[C@H]2CC[C@H]3[C@@H]4CCc5cc(O)ccc5[C@H]4CC[C@]23C)cc1` has an IC50 of 18 nM. In the case of `C[C@]12CC[C@@H]3c4ccc(O)cc4CC[C@H]3[C@@H]1CC[C@@H]2NS(=O)(=O)c1cccc(F)c1`, the IC50 is reported as 112 nM. With `CC(C)c1ccc(S(=O)(=O)N[C@H]2CC[C@H]3[C@@H]4CCc5cc(O)ccc5[C@H]4CC[C@]23C)cc1` the IC50 was 62 nM. With `C[C@]12CC[C@@H]3c4ccc(O)cc4CC[C@H]3[C@@H]1CC[C@@H]2NS(=O)(=O)c1ccc(Cl)cc1` the IC50 was 271 nM. For `C[C@]12CC[C@@H]3c4ccc(O)cc4CC[C@H]3[C@@H]1CC[C@@H]2NS(=O)(=O)c1ccc(Oc2ccccc2)cc1`, the IC50 was 39 nM. `C[C@]12CC[C@@H]3c4ccc(O)cc4CC[C@H]3[C@@H]1CC[C@@H]2NS(=O)(=O)c1ccccc1Br` showed an IC50 of 493 nM. `C[C@]12CC[C@@H]3c4ccc(O)cc4CC[C@H]3[C@@H]1CC[C@@H]2NS(=O)(=O)c1cccc(Br)c1` showed an IC50 of 25 nM. Compound `C[C@]12CC[C@@H]3c4ccc(O)cc4CC[C@H]3[C@@H]1CC[C@@H]2NS(=O)(=O)Cc1ccccc1` has an IC50 of 364 nM. In the case of `CCCCc1ccc(S(=O)(=O)N[C@H]2CC[C@H]3[C@@H]4CCc5cc(O)ccc5[C@H]4CC[C@]23C)cc1`, the IC50 is reported as 26 nM. Work on `C[C@]12CC[C@@H]3c4ccc(O)cc4CC[C@H]3[C@@H]1CC[C@@]2(O)Cc1cccc(C(F)(F)F)c1` yielded an IC50 of 126 nM. In the case of `C[C@]12CC[C@@H]3c4ccc(O)cc4CC[C@H]3[C@@H]1CC[C@@H]2NS(=O)(=O)c1ccc2ccccc2c1`, the IC50 is reported as 20 nM. Work on `C[C@]12CC[C@@H]3c4ccc(O)cc4CC[C@H]3[C@@H]1CC[C@@H]2NS(=O)(=O)c1ccc(C(F)(F)F)cc1` yielded an IC50 of 73 nM. Work on `CCCCCc1ccc(S(=O)(=O)N[C@H]2CC[C@H]3[C@@H]4CCc5cc(O)ccc5[C@H]4CC[C@]23C)cc1` yielded an IC50 of 51 nM. `C[C@]12CC[C@@H]3c4ccc(O)cc4CC[C@H]3[C@@H]1CC[C@@H]2NS(=O)(=O)c1ccc(Br)cc1` gave an IC50 of 190 nM. `C[C@]12CC[C@@H]3c4ccc(O)cc4CC[C@H]3[C@@H]1CC[C@@H]2NS(=O)(=O)c1cccc(Cl)c1` was tested, and the IC50 was 67 nM. In the case of `C[C@]12CC[C@@H]3c4ccc(O)cc4CC[C@H]3[C@@H]1CC[C@@]2(O)Cc1ccc(-c2ccccc2)cc1`, the IC50 is reported as 35 nM. Compound `C[C@]12CC[C@@H]3c4ccc(O)cc4CC[C@H]3[C@@H]1CC[C@@H]2NC(=O)c1cccc(C(F)(F)F)c1` has an IC50 of 749 nM. With `CCCc1ccc(S(=O)(=O)N[C@H]2CC[C@H]3[C@@H]4CCc5cc(O)ccc5[C@H]4CC[C@]23C)cc1` the IC50 was 44 nM. `C[C@]12CC[C@@H]3c4ccc(O)cc4CC[C@H]3[C@@H]1CC[C@@H]2NS(=O)(=O)c1cccc([N+](=O)[O-])c1` showed an IC50 of 90 nM. In the case of `C[C@]12CC[C@@H]3c4ccc(O)cc4CC[C@H]3[C@@H]1CC[C@@H]2NS(=O)(=O)c1ccc(F)cc1`, the IC50 is reported as 479 nM. Compound `Cc1ccc(S(=O)(=O)N[C@@H]2CC[C@H]3[C@@H]4CCc5cc(O)ccc5[C@H]4CC[C@]23C)cc1` has an IC50 of 341 nM. For `C[C@]12CC[C@@H]3c4ccc(O)cc4CC[C@H]3[C@@H]1CC[C@@H]2NS(=O)(=O)c1ccc(-c2ccccc2)cc1`, the IC50 was 9 nM. `C[C@]12CC[C@@H]3c4ccc(O)cc4CC[C@H]3[C@@H]1CC[C@@H]2NS(=O)(=O)c1ccccc1` was tested, and the IC50 was 343 nM.

The compounds below were run against T2, Steryl-sulfatase (assay: Inhibition of steroid sulfatase using 4-methylumbelliferyl sulfate as substrate by Lineweaver-Burk plot analysis).
Method in brief: as §1
In the case of `C[C@]12CC[C@@H]3c4ccc(O)cc4CC[C@H]3[C@@H]1CC[C@@H]2NS(=O)(=O)c1cccc(Br)c1`, the Ki is reported as 23 nM.
